Assay results taken from ChEMBL document CHEMBL4428071 (J Med Chem, 2016).
The source made the active and inactive calls. The rule behind the calls is not given here.

What was measured:
[1] = target: T1, Mast/stem cell growth factor receptor Kit (Homo sapiens, UniProt P10721); assay: Inhibition of TEL-fused cKIT (unknown origin) expressed in mouse BA/F3 cells assessed as cell growth inhibition after 72 hrs by cell titer-glo assay; assay type: cell-based
[2] = Cytotoxicity mouse BA/F3 cells assessed as cell growth inhibition after 72 hrs by cell titer-glo assay; assay type: cell-based, BaF3
Method in brief: (§1)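 Cells seeded at 3000 per well and exposed to serial compound dilutions for 72 h. Viability read by CellTiter-Glo luminescence and normalised to DMSO controls; mean of three independent measurements. BaF3 lines kept IL-3-free in RPMI 1640/10% FBS after retroviral transduction and puromycin selection. GIST lines grown in DMEM/10% FBS.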

[3] = test system: Mast/stem cell growth factor receptor Kit (Homo sapiens), P10721 [T670I]; assay: Inhibition of TEL-fused cKIT T670I mutant (unknown origin) expressed in mouse BA/F3 cells assessed as cell growth inhibition after 72 hrs by cell titer-glo assay; assay type: cell-based; method in brief: as §1
Sequence of Mast/stem cell growth factor receptor Kit (Homo sapiens), P10721 [T670I] (P10721 whole entry T670I, the tested form may be a part): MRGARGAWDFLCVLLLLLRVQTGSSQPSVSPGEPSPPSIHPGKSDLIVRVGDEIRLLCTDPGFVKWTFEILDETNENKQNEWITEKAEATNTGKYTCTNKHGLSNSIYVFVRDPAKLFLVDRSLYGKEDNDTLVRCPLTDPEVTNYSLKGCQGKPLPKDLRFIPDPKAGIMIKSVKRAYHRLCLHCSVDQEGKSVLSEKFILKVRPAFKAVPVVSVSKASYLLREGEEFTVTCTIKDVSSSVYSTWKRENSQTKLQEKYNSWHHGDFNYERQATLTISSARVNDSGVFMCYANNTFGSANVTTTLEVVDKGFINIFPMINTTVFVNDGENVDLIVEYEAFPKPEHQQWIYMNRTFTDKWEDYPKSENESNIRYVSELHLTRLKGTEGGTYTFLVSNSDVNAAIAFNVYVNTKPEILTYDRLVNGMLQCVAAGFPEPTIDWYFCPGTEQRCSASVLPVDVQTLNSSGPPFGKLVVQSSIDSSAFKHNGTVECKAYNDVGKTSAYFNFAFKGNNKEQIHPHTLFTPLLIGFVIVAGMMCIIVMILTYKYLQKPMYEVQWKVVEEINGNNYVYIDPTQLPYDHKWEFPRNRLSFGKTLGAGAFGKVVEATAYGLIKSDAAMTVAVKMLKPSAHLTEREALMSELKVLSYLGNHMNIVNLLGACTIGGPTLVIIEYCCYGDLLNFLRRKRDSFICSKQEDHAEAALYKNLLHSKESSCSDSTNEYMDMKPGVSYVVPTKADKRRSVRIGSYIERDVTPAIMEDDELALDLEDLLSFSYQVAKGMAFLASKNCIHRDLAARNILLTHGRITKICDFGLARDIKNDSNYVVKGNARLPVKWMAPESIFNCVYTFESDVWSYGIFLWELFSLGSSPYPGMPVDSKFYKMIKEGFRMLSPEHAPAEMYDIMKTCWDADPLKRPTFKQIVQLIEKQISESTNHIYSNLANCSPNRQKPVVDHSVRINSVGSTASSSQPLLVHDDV

[4] = test system: Mast/stem cell growth factor receptor Kit (Homo sapiens), P10721 [V559D,T670I]; assay: Inhibition of TEL-fused cKIT T670I/V559D double mutant (unknown origin) expressed in mouse BA/F3 cells assessed as cell growth inhibition after 72 hrs by cell titer-glo assay; assay type: cell-based; method in brief: as §1
Sequence of Mast/stem cell growth factor receptor Kit (Homo sapiens), P10721 [V559D,T670I] (P10721 whole entry V559D/T670I, the tested form may be a part): as the sequence (P10721 whole entry T670I, the tested form may be a part) above, with V559D counted along it

[5] = test system: Mast/stem cell growth factor receptor Kit (Homo sapiens), P10721 [D816V]; assay: Inhibition of TEL-fused cKIT D816V mutant (unknown origin) expressed in mouse BA/F3 cells assessed as cell growth inhibition after 72 hrs by cell titer-glo assay; assay type: cell-based; method in brief: as §1
Sequence of Mast/stem cell growth factor receptor Kit (Homo sapiens), P10721 [D816V] (P10721 whole entry D816V, the tested form may be a part): as the sequence (P10721 whole entry T670I, the tested form may be a part) above, with I670T, D816V counted along it

[6] = target: T1, Mast/stem cell growth factor receptor Kit; assay: Inhibition of wild type cKIT in human GIST-T1 cells assessed as cell growth inhibition after 72 hrs by cell titer-glo assay; assay type: cell-based
Method in brief: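 GIST-T1 cells (cKIT wt) grown in DMEM with 10% FBS and 1% penicillin/streptomycin at 37 °C, 5% CO2. Viability read by CellTiter-Glo luminescence and normalized to DMSO controls. GI50 taken from the mean of three independent measurements.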

[7] = test system: Mast/stem cell growth factor receptor Kit (Homo sapiens), P10721 [V559D,V654A]; assay: Inhibition of TEL-fused cKIT V559D/V654A double mutant (unknown origin) expressed in mouse BA/F3 cells assessed as cell growth inhibition after 72 hrs by cell titer-glo assay; assay type: cell-based; method in brief: as §1
Sequence of Mast/stem cell growth factor receptor Kit (Homo sapiens), P10721 [V559D,V654A] (P10721 whole entry V559D/V654A, the tested form may be a part): as the sequence (P10721 whole entry T670I, the tested form may be a part) above, with V559D, V654A, I670T counted along it

Homo sapiens = species: Homo sapiens; assay: Inhibition of TEL-fused cKIT L567P mutant (unknown origin) expressed in mouse BA/F3 cells assessed as cell growth inhibition after 72 hrs by cell titer-glo assay; assay type: cell-based; method in brief: as §1
[8] = test system: Mast/stem cell growth factor receptor Kit (Homo sapiens), P10721 [V654A]; assay: Inhibition of TEL-fused cKIT V654A mutant (unknown origin) expressed in mouse BA/F3 cells assessed as cell growth inhibition after 72 hrs by cell titer-glo assay; assay type: cell-based; method in brief: as §1
Sequence of Mast/stem cell growth factor receptor Kit (Homo sapiens), P10721 [V654A] (P10721 whole entry V654A, the tested form may be a part): as the sequence (P10721 whole entry T670I, the tested form may be a part) above, with V654A, I670T counted along it

[9] = test system: Mast/stem cell growth factor receptor Kit (Homo sapiens), P10721 [T670I]; assay: Inhibition of […] cKIT T670I mutant in human GIST-5R cells assessed as cell growth inhibition after 72 hrs by cell titer-glo assay; assay type: cell-based
[10] = test system: Mast/stem cell growth factor receptor Kit (Homo sapiens), P10721 [T670I]; conditions: 1 uM
[11] = test system: Mast/stem cell growth factor receptor Kit (Homo sapiens), P10721 [T670I]; conditions: 1 uM; remark: listed apart in the source
[12] = test system: Mast/stem cell growth factor receptor Kit (Homo sapiens), P10721 [T670I]; conditions: 1 uM; remark: listed apart in the source
[13] = test system: Mast/stem cell growth factor receptor Kit (Homo sapiens), P10721 [T670I]; conditions: 1 uM; remark: listed apart in the source
[14] = test system: Mast/stem cell growth factor receptor Kit (Homo sapiens), P10721 [T670I]; conditions: 1 uM; remark: listed apart in the source
[15] = test system: Mast/stem cell growth factor receptor Kit (Homo sapiens), P10721 [N822K]; assay: Inhibition of TEL-fused cKIT N822K mutant (unknown origin) expressed in mouse BA/F3 cells assessed as cell growth inhibition after 72 hrs by cell titer-glo assay; assay type: cell-based; method in brief: as §1
Sequence of Mast/stem cell growth factor receptor Kit (Homo sapiens), P10721 [N822K] (P10721 whole entry N822K, the tested form may be a part): as the sequence (P10721 whole entry T670I, the tested form may be a part) above, with I670T, N822K counted along it

[16] = test system: Mast/stem cell growth factor receptor Kit (Homo sapiens), P10721 [T670I]; conditions: 1 uM; remark: listed apart in the source

T1 sequence (P10721 whole entry, the tested form may be a part): as the sequence (P10721 whole entry T670I, the tested form may be a part) above, with I670T counted along it

SMILES | GI50 [1] | GI50 at 72 h [2] | GI50 [3] | other results
CCC(=O)Nc1ccc(N2CCC(NC(=O)Nc3cccc(Oc4ccnc5cc(OC)c(OC)cc45)c3)CC2)c(C(F)(F)F)c1 | 340 nM | > 10000 nM | > 10000 nM | 
COc1cc2nccc(Oc3cccc(NC(=O)Nc4ccc(N5CCC(NC(=O)C(C)N)CC5)c(C(F)(F)F)c4)c3)c2cc1OC (single isomer, unassigned) | 120 nM | 3000 nM | 480 nM | 
COc1cc2nccc(Oc3cccc(NC(=O)Nc4ccc(N5CCC(NC(=O)C6CCNC(C)C6)CC5)c(C(F)(F)F)c4)c3)c2cc1OC (configuration not stated) | 460 nM | 4000 nM | 650 nM | 
COc1cc2nccc(Oc3cccc(NC(=O)Nc4ccc(N5CCC(NC(=O)C6CCN(C(C)=O)CC6)CC5)c(C(F)(F)F)c4)c3)c2cc1OC | 59 nM | 3400 nM | 230 nM | 
CCCS(=O)(=O)NC1CCN(c2ccc(NC(=O)Nc3cccc(Oc4ccnc5cc(OC)c(OC)cc45)c3)cc2C(F)(F)F)CC1 | 59 nM | 4230 nM | 950 nM | 
CCC(=O)NC1CCCN(c2ccc(NC(=O)Nc3cccc(Oc4ccnc5cc(OC)c(OC)cc45)c3)cc2C(F)(F)F)C1 (configuration not stated) | 280 nM | 1310 nM | 920 nM | 
COc1cc2nccc(Oc3cccc(NC(=O)Nc4ccc(N5CCC(NC(=O)CN)CC5)c(C(F)(F)F)c4)c3)c2cc1OC | 130 nM | 5000 nM | 581 nM | 
COc1cc2nccc(Oc3cccc(NC(=O)Nc4ccc(N5CCC(NC(=O)CC(C)(C)C)CC5)c(C(F)(F)F)c4)c3)c2cc1OC | 430 nM | > 10000 nM | 340 nM | 
COc1cc2nccc(Oc3cccc(NC(=O)Nc4ccc(N5CCC(NC(=O)CCN6CCCCC6)CC5)c(C(F)(F)F)c4)c3)c2cc1OC | 440 nM | 7600 nM | 260 nM | 
COc1cc2nccc(Oc3cccc(NC(=O)Nc4ccc(N5CCC(NC(=O)C6CCCN(C(=O)OC(C)(C)C)C6)CC5)c(C(F)(F)F)c4)c3)c2cc1OC (configuration not stated) | 130 nM | 510 nM | 170 nM | 
CCC(=O)NC1CCN(c2ccc(NC(=O)Nc3cccc(Oc4ccnc5cc(OC)c(OC)cc45)c3)cc2)CC1 | > 10000 nM | > 10000 nM | > 10000 nM | 
COc1cc2nccc(Oc3cccc(NC(=O)Nc4ccc(N5CCC(NC(=O)C6CCN(C(=O)C7CC7)CC6)CC5)c(C(F)(F)F)c4)c3)c2cc1OC | 130 nM | 800 nM | 120 nM | 
COc1cc2nccc(Oc3cccc(NC(=O)Nc4ccc(N5CCC(NC(=O)C6=CCCCC6)CC5)c(C(F)(F)F)c4)c3)c2cc1OC | 760 nM | 1100 nM | 760 nM | 
CCS(=O)(=O)NC1CCN(c2ccc(NC(=O)Nc3cccc(Oc4ccnc5cc(OC)c(OC)cc45)c3)cc2C(F)(F)F)CC1 | 34 nM | 6200 nM | 330 nM | 
COc1cc2nccc(Oc3cccc(NC(=O)Nc4ccc(N5CCC(NS(C)(=O)=O)CC5)c(C(F)(F)F)c4)c3)c2cc1OC | 3900 nM | > 10000 nM | 3800 nM | 
CCC(=O)NC1CCN(c2ccc(NC(=O)C3(C(=O)Nc4cccc(Oc5ccnc6cc(OC)c(OC)cc56)c4)CC3)cc2C(F)(F)F)CC1 | > 10000 nM | > 10000 nM | > 10000 nM | 

SMILES | GI50 [1] | GI50 at 72 h [2] | GI50 [3] | other results
CCN(CC)CCNC(=O)c1c(C)[nH]c(/C=C2\C(=O)Nc3ccc(F)cc32)c1C [SUNITINIB] |  | 1600 nM | 5 nM | GI50 [4]: 7 nM; GI50 [5]: 420 nM; GI50 [6]: 5 nM; GI50 [7]: 6 nM; GI50 (Homo sapiens): 3 nM; GI50 [8]: 6 nM
CCC(=O)NC1CCN(c2ccc(NC(=O)Nc3cccc(Oc4ccnc5cc(OC)c(OC)cc45)c3)cc2C(F)(F)F)CC1 | 120 nM | 1500 nM | 71 nM | 
COc1cc2nccc(Oc3cccc(NC(=O)Nc4ccc(N5CCC(NC(=O)CN6CCCC(C)C6)CC5)c(C(F)(F)F)c4)c3)c2cc1OC (configuration not stated) | 330 nM | 870 nM | 200 nM | 
COc1cc2nccc(Oc3cccc(NC(=O)Nc4ccc(N5CCC(NC(=O)c6cccnc6)CC5)c(C(F)(F)F)c4)c3)c2cc1OC | 20 nM | 7000 nM | 321 nM | 
COc1cc2nccc(Oc3cccc(NC(=O)Nc4ccc(N5CCC(NC(=O)C6CCOCC6)CC5)c(C(F)(F)F)c4)c3)c2cc1OC | 87 nM | 2900 nM | 83 nM | 
COc1cc2nccc(Oc3cccc(NC(=O)Nc4ccc(N5CCC(NC(=O)C6CCN(C)CC6)CC5)c(C(F)(F)F)c4)c3)c2cc1OC | 160 nM | 1700 nM | 81 nM | 
Cc1ccc(NC(=O)c2ccc(CN3CCN(C)CC3)cc2)cc1Nc1nccc(-c2cccnc2)n1 [IMATINIB] |  | > 10000 nM | 9600 nM | GI50 [5]: > 10000 nM; GI50 [9]: 8300 nM; inhibition [10]: inactive; inhibition [11]: inactive; inhibition [12]: inactive; GI50 [7]: 700 nM; inhibition [13]: inactive; inhibition [14]: inactive; GI50 [15]: 360 nM; inhibition [16]: inactive; GI50 (Homo sapiens): 10 nM; GI50 [8]: 700 nM
COc1cc2nccc(Oc3cccc(NC(=O)Nc4ccc(N5CCC(NS(=O)(=O)C6CC6)CC5)c(C(F)(F)F)c4)c3)c2cc1OC | 140 nM | 1900 nM | 63 nM | 
COc1cc2nccc(Oc3cccc(NC(=O)Nc4ccc(N5CCC(NC(C)=O)CC5)c(C(F)(F)F)c4)c3)c2cc1OC | 110 nM | 7100 nM | 46 nM | 
COc1cc2nccc(Oc3cccc(NC(=O)Nc4ccc(N5CCC(NC(=O)CCN6CCOCC6)CC5)c(C(F)(F)F)c4)c3)c2cc1OC | 42 nM | 3600 nM | 59 nM | 
COc1cc2nccc(Oc3cccc(NC(=O)Nc4ccc(N5CCC(NC(=O)CN(C)C)CC5)c(C(F)(F)F)c4)c3)c2cc1OC | 38 nM | 2900 nM | 53 nM | 
COc1cc2nccc(Oc3cccc(NC(=O)Nc4ccc(N5CCC(NC(=O)CCC6CCCCN6C)CC5)c(C(F)(F)F)c4)c3)c2cc1OC (configuration not stated) | 190 nM | 1200 nM | 200 nM | 
COc1cc2nccc(Oc3cccc(NC(=O)Nc4ccc(N5CCC(CNC(=O)CCC6CCCCN6C)CC5)c(C(F)(F)F)c4)c3)c2cc1OC (configuration not stated) | 250 nM | 4400 nM | 460 nM | 
CCC(=O)NC1CCN(c2ccc(C(=O)Nc3cccc(Oc4ccnc5cc(OC)c(OC)cc45)c3)cc2C(F)(F)F)CC1 | 400 nM | > 10000 nM | 2700 nM | 
CCN1CCC(C(=O)NC2CCN(c3ccc(NC(=O)Nc4cccc(Oc5ccnc6cc(OC)c(OC)cc56)c4)cc3C(F)(F)F)CC2)CC1 | 39 nM | 1300 nM | 87 nM | 
COc1cc2nccc(Oc3cccc(NC(=O)Nc4ccc(N5CCC(NC(=O)CN6CCCCC6)CC5)c(C(F)(F)F)c4)c3)c2cc1OC | 120 nM | 480 nM | 37 nM | 
